Assay results as given in PMC4387373 (Infectious Disease Reports, 2015).
Where two headings read alike, the source gives them in different places.

Columns and labels:
[1] = assay type: in vivo, human; conditions: for concentration at 2 h / concentration at 4 h / concentration at 6 h / concentration at 8 h: human, plasma, oral; for Cthrough (through concentration): patient on sildenafil 40 mg tid, bosentan 125 mg bid, ritonavir-boosted PI
[2] = cited from earlier work
[3] = Plasma concentrations of protease inhibitors; assay type: in vivo, human; conditions: for concentration at 2 h / concentration at 4 h / concentration at 6 h / concentration at 8 h: human, plasma, oral; for Plasma concentration, t0: t0, 8 a.m., before intake of antiretroviral dose, fosamprenavir 700 mg bid
Procedure, shortened: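 Heparinized venous blood was drawn before the morning antiretroviral dose (T0) and at 2, 4, 6 and 8 h after it. Plasma was separated by centrifugation and stored at −80 °C. PI levels were measured by a validated HPLC method.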

[4] = Clinical course of the patient: hemodynamics, functional class, tolerability; assay type: in vivo, human
[5] = cited from earlier work; remark: listed apart in the source
[6] = cited from earlier work; remark: listed apart in the source
phosphodiesterase = conditions: same phosphodiesterase specificity as sildenafil; cited from earlier work
[7] = coadministered with lopinavir/ritonavir

## COc1ccccc1Oc1c(NS(=O)(=O)c2ccc(C(C)(C)C)cc2)nc(-c2ncccn2)nc1OCCO [bosentan]
[1]
  concentration at 2 h: 3370 ng/mL
  concentration at 4 h: 1750 ng/mL
  concentration at 6 h: 1310 ng/mL
  concentration at 8 h: 1230 ng/mL
  Cthrough (through concentration): 1546.53 ng/mL
[2]; by steady-state sildenafil, healthy volunteers
  Increase of Cmax: 42%
[2]; [7]
  Increase in AUC at steady state: 422%
  Increase in Cmax at steady state: 512%

## CC(C)CN(C[C@@H](O)[C@H](Cc1ccccc1)NC(=O)O[C@H]1CCOC1)S(=O)(=O)c1ccc(N)cc1 [amprenavir]
[3]
  concentration at 2 h: 1680 ng/mL
  concentration at 4 h: 3960 ng/mL
  concentration at 6 h: 2170 ng/mL
  concentration at 8 h: 1890 ng/mL
[3]; patient on fosamprenavir 700 mg bid, ritonavir 100 mg bid
  Cthrough: 1495 ng/mL
[3]; patient, therapeutic ranges from ref 16
  Plasma levels versus therapeutic ranges: within therapeutic ranges
[3]; ritonavir 100 mg bid
  Plasma concentration, t0: 1495 ng/mL

## CCCc1nn(C)c2c(=O)[nH]c(-c3cc(S(=O)(=O)N4CCN(C)CC4)ccc3OCC)nc12 [sildenafil]
[1]; coadministration of sildenafil and ritonavir-boosted PI
  Plasma concentration versus the therapeutic range: above the therapeutic range
[1]
  concentration at 2 h: 925 ng/mL
  concentration at 4 h: 566 ng/mL
  concentration at 6 h: 1730 ng/mL
  concentration at 8 h: 900 ng/mL
  Cthrough (through concentration): 276.94 ng/mL
[4]; May 2012, worsening exertional dyspnea on sildenafil 20 mg tid
  Mean PAP: 47 mmHg
[4]; October 2012, after sildenafil increased to 40 mg tid, bosentan 125 mg bid
  Mean PAP: 40 mmHg
[4]; October 2012, sildenafil 40 mg tid, bosentan 125 mg bid
  6-minute walking test: 479 m
[4]; after introduction of sildenafil 20 mg tid
  NYHA stage change: from NYHA stage III to NYHA stage II
[4]; after sildenafil 20 mg tid was added to bosentan, previously 63 mmHg
  Mean PAP: 43 mmHg
[4]; during follow-up
  Eye fundus examination versus baseline: no significant changes
[4]; measured regularly during the investigation
  Influence on systemic blood pressure: no significant influence
[4]; patient with raised sildenafil levels, headache, flushing, dyspepsia, priapism
  Adverse reactions during follow-up: did not report any adverse reactions
[5]; healthy adults, 20 mg tid, oral
  tmax: approximately 1 hour
[5]; healthy adults, sildenafil 20 mg tid
  Cmax: about 145 ng/mL
[2]; with ritonavir 500 mg twice daily
  Increase of AUC: 11 fold
[6]
  Plasma concentration at which maximal reductions in PAP and PVR were obtained: ~100 ng/mL

## CC(C)c1nc(CN(C)C(=O)N[C@H](C(=O)N[C@@H](Cc2ccccc2)C[C@H](O)[C@H](Cc2ccccc2)NC(=O)OCc2cncs2)C(C)C)cs1 [ritonavir]
[3]
  concentration at 2 h: < 50 ng/mL
  concentration at 4 h: < 50 ng/mL
  concentration at 6 h: < 50 ng/mL
  concentration at 8 h: < 50 ng/mL
[3]; ritonavir 100 mg bid, bosentan coadministered
  Plasma levels in all of the samples: undetectable
[3]; ritonavir 100 mg bid
  Plasma concentration, t0: <50 ng/mL

## CCCc1nn(C)c2c(=O)[nH]c(-c3cc(S(=O)(=O)N4CCNCC4)ccc3OCC)nc12 [N-desmethylsildenafil]
[1]; during the study, patient on ritonavir-boosted PI
  Plasma concentrations as % of the parent drug: 40-50%
[1]; t2, 10 a.m., 2 hours after intake of sildenafil and bosentan
  Plasma concentration, t2: 58.33 ng/mL
[1]; t4, noon, 4 hours after intake of sildenafil and bosentan
  Plasma concentration, t4: 61.85 ng/mL
[1]; t6, 2 p.m., 6 hours after intake of sildenafil and bosentan
  Plasma concentration, t6: 140.95 ng/mL
[1]; t8, 4 p.m., 8 hours after intake of sildenafil and bosentan
  Plasma concentration, t8: 121.35 ng/mL
[5]; metabolite relative to sildenafil
  Plasma levels as % of the parent drug: 40-50%
phosphodiesterase
  Potency relative to sildenafil: about half the potency
